Assay results published in ChEMBL document CHEMBL2331168, “Anticonvulsant evaluation of aminoalkanol derivatives of 2- and 4-methylxanthone” (Bioorg Med Chem, 2013).
Activity calls are given as the source filed them.

How the values were obtained:
Rattus norvegicus [1] = assay: Anticonvulsant activity in Sprague-Dawley rat assessed as protection against maximal electroshock-induced seizures at 30 mg/kg, po after 4 hrs; assay type: functional, organism-based; set-up: dose 30 mg/kg
How it was run: (§1)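 Male Sprague-Dawley rats dosed orally at 30 mg/kg and tested at 0.25, 0.5, 1, 2 and 4 h. Seizures were induced by 60 Hz alternating current at 150 mA for 0.2 s through corneal electrodes, after a drop of 0.9% NaCl in each eye. Protection meant abolition of hindlimb tonic extension. Reported as protected/tested, usually 4 rats per time point.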

Rattus norvegicus [2] = assay: Anticonvulsant activity in Sprague-Dawley rat assessed as protection against maximal electroshock-induced seizures at 30 mg/kg, po after 1 hr; assay type: functional, organism-based; set-up: dose 30 mg/kg; how it was run: as §1
Rattus norvegicus [3] = assay: Anticonvulsant activity in Sprague-Dawley rat assessed as protection against maximal electroshock-induced seizures at 30 mg/kg, po after 0.25 hrs; assay type: functional, organism-based; set-up: dose 30 mg/kg; how it was run: as §1
Mus musculus [4] = assay: Neurotoxicity in albino mouse assessed as minimal motor impairment at 300 mg/kg, ip after 4 hrs by rotorod test; assay type: toxicity, organism-based; set-up: dose 300 mg/kg, route intraperitoneal; conditions: in vivo
How it was run: (§2)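 Male albino mice (Carworth Farms No. 1) were dosed ip with suspensions in 0.5% methylcellulose and put on a 1 in. knurled rod rotating at 6 rpm at set times after dosing. Neurotoxicity meant failure to stay on the rod for at least 1 min in each of three trials. Scored as impaired/tested.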

Mus musculus [5] = assay: Neurotoxicity in albino mouse assessed as minimal motor impairment at 100 mg/kg, ip after 4 hrs by rotorod test; assay type: toxicity, organism-based; set-up: dose 100 mg/kg, route intraperitoneal; conditions: in vivo; how it was run: as §2
Mus musculus [6] = assay: Neurotoxicity in albino mouse assessed as minimal motor impairment at 30 mg/kg, ip after 4 hrs by rotorod test; assay type: toxicity, organism-based; set-up: dose 30 mg/kg, route intraperitoneal; conditions: in vivo; how it was run: as §2
Mus musculus [7] = assay: Neurotoxicity in albino mouse assessed as minimal motor impairment at 300 mg/kg, ip after 0.5 hrs by rotorod test; assay type: toxicity, organism-based; set-up: dose 300 mg/kg, route intraperitoneal; conditions: in vivo; how it was run: as §2
Mus musculus [8] = assay: Anticonvulsant activity in albino mouse assessed as protection against subcutaneous pentetrazole-induced seizures at 100 mg/kg, ip after 4 hrs; assay type: functional, organism-based; set-up: dose 100 mg/kg
How it was run: (§3)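 Male albino mice (Carworth Farms No. 1) received compound ip in 0.5% methylcellulose, then pentetrazole 85 mg/kg sc in 0.9% NaCl at 0.5 or 4 h. Mice were watched for at least 30 min. Protection meant no threshold seizure, defined as a single clonic spasm lasting at least 5 s. Scored as protected/tested.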

Mus musculus [9] = assay: Anticonvulsant activity in albino mouse assessed as protection against subcutaneous pentetrazole-induced seizures at 300 mg/kg, ip after 0.5 hrs; assay type: functional, organism-based; set-up: dose 300 mg/kg; how it was run: as §3
Mus musculus [10] = assay: Anticonvulsant activity in albino mouse assessed as protection against subcutaneous pentetrazole-induced seizures at 30 mg/kg, ip after 4 hrs; assay type: functional, organism-based; set-up: dose 30 mg/kg; how it was run: as §3
Mus musculus [11] = assay: Anticonvulsant activity in albino mouse assessed as protection against subcutaneous pentetrazole-induced seizures at 100 mg/kg, ip after 0.5 hrs; assay type: functional, organism-based; set-up: dose 100 mg/kg; how it was run: as §3
Mus musculus [12] = assay: Anticonvulsant activity in albino mouse assessed as protection against subcutaneous pentetrazole-induced seizures at 30 mg/kg, ip after 0.5 hrs; assay type: functional, organism-based; set-up: dose 30 mg/kg; how it was run: as §3
Mus musculus [13] = assay: Anticonvulsant activity in albino mouse assessed as protection against maximal electroshock-induced seizures at 300 mg/kg, ip after 4 hrs; assay type: functional, organism-based; set-up: dose 300 mg/kg
How it was run: (§4)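 Male albino mice (Carworth Farms No. 1) were given the compound ip as a suspension in 0.5% methylcellulose at 3–300 mg/kg. MES testing was at 0.5 and 4 h, sometimes also at 0.25 and 1 h. Current was 60 Hz, 50 mA, 0.2 s via corneal electrodes, with saline eye drops. Protection meant no hindlimb tonic extension, scored as protected/tested.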

Mus musculus [14] = assay: Anticonvulsant activity in albino mouse assessed as protection against maximal electroshock-induced seizures at 100 mg/kg, ip after 4 hrs; assay type: functional, organism-based; set-up: dose 100 mg/kg; how it was run: as §4
Mus musculus [15] = assay: Anticonvulsant activity in albino mouse assessed as protection against maximal electroshock-induced seizures at 30 mg/kg, ip after 4 hrs; assay type: functional, organism-based; set-up: dose 30 mg/kg; how it was run: as §4
Mus musculus [16] = assay: Anticonvulsant activity in albino mouse assessed as protection against maximal electroshock-induced seizures at 300 mg/kg, ip after 0.5 hrs; assay type: functional, organism-based; set-up: dose 300 mg/kg; how it was run: as §4
Mus musculus [17] = assay: Anticonvulsant activity in albino mouse assessed as protection against maximal electroshock-induced seizures at 100 mg/kg, ip after 0.5 hrs; assay type: functional, organism-based; set-up: dose 100 mg/kg; how it was run: as §4
Mus musculus [18] = assay: Anticonvulsant activity in albino mouse assessed as protection against maximal electroshock-induced seizures at 30 mg/kg, ip after 0.5 hrs; assay type: functional, organism-based; set-up: dose 30 mg/kg; how it was run: as §4
Mus musculus [19] = assay: Neurotoxicity in albino mouse assessed as minimal motor impairment at 30 mg/kg, ip after 0.5 hrs by rotorod test; assay type: toxicity, organism-based; set-up: dose 30 mg/kg, route intraperitoneal; conditions: in vivo; how it was run: as §2
Rattus norvegicus [20] = assay: Neurotoxicity in Sprague-Dawley rat assessed as minimal motor impairment at 30 mg/kg, po after 2 hrs by rotorod test; conditions: in vivo
Rattus norvegicus [21] = assay: Neurotoxicity in Sprague-Dawley rat assessed as minimal motor impairment at 30 mg/kg, po after 0.25 hrs by rotorod test; conditions: in vivo
Rattus norvegicus [22] = assay: Anticonvulsant activity in Sprague-Dawley rat assessed as protection against maximal electroshock-induced seizures at 30 mg/kg, po after 2 hrs; assay type: functional, organism-based; set-up: dose 30 mg/kg; how it was run: as §1
Mus musculus [23] = assay: Neurotoxicity in albino mouse assessed as minimal motor impairment at 100 mg/kg, ip after 0.5 hrs by rotorod test; assay type: toxicity, organism-based; set-up: dose 100 mg/kg, route intraperitoneal; conditions: in vivo; how it was run: as §2
Rattus norvegicus [24] = assay: Neurotoxicity in Sprague-Dawley rat assessed as minimal motor impairment at 30 mg/kg, po after 1 hr by rotorod test; conditions: in vivo
Rattus norvegicus [25] = assay: Neurotoxicity in Sprague-Dawley rat assessed as minimal motor impairment at 30 mg/kg, po after 4 hrs by rotorod test; conditions: in vivo
Rattus norvegicus [26] = assay: Neurotoxicity in Sprague-Dawley rat assessed as minimal motor impairment at 30 mg/kg, po after 0.5 hrs by rotorod test; conditions: in vivo
Mus musculus [27] = assay: Anticonvulsant activity in albino mouse assessed as protection against subcutaneous pentetrazole-induced seizures at 300 mg/kg, ip after 4 hrs; assay type: functional, organism-based; set-up: dose 300 mg/kg; how it was run: as §3
Rattus norvegicus [28] = assay: Anticonvulsant activity in Sprague-Dawley rat assessed as protection against maximal electroshock-induced seizures at 30 mg/kg, po after 0.5 hrs; assay type: functional, organism-based; set-up: dose 30 mg/kg; how it was run: as §1

Row | SMILES | Activity (Rattus norvegicus [3]) | Activity (Mus musculus [5]) | Activity (Mus musculus [6]) | Activity (Mus musculus [7]) | Activity (Mus musculus [8]) | Activity (Mus musculus [9]) | Activity (Mus musculus [10]) | Activity (Mus musculus [11]) | Activity (Mus musculus [12]) | Activity (Mus musculus [13]) | Activity (Mus musculus [14]) | Activity (Mus musculus [15]) | Activity (Mus musculus [16]) | Activity (Mus musculus [18]) | Activity (Mus musculus [19]) | Activity (Rattus norvegicus [20]) | Activity (Rattus norvegicus [21]) | Activity (Rattus norvegicus [24]) | Activity (Rattus norvegicus [25]) | Activity (Rattus norvegicus [26]) | further results
1 | COc1ccc2c(=O)c3cccc(CN[C@H](C)CO)c3oc2c1 | inactive | Non-toxic | Non-toxic | Toxic | inactive | inactive | inactive | inactive | inactive | Active | inactive | inactive | Active | inactive | Non-toxic | Non-toxic | Non-toxic | – | – | – | Activity (Rattus norvegicus [1]): inactive; Activity (Rattus norvegicus [2]): inactive; Activity (Mus musculus [4]): Toxic; Activity (Mus musculus [17]): inactive
2 | COc1ccc2c(=O)c3cccc(CNC(C)(C)CO)c3oc2c1 | inactive | Non-toxic | Non-toxic | Toxic | inactive | – | inactive | inactive | inactive | – | inactive | inactive | – | inactive | Non-toxic | Non-toxic | Non-toxic | Non-toxic | Non-toxic | Non-toxic | Activity (Rattus norvegicus [22]): inactive; Activity (Mus musculus [23]): Toxic; Activity (Mus musculus [17]): Active
3 | CC[C@@H](CO)NCc1cccc2c(=O)c3ccc(OC)cc3oc12 | inactive | – | Non-toxic | Toxic | inactive | inactive | inactive | inactive | inactive | Active | – | inactive | Active | inactive | – | Non-toxic | Non-toxic | Non-toxic | Non-toxic | Non-toxic | Activity (Rattus norvegicus [1]): inactive; Activity (Mus musculus [27]): inactive
4 | COc1ccc2c(=O)c3cccc(CNCC(C)O)c3oc2c1 (racemic) | – | – | Non-toxic | Toxic | inactive | – | inactive | inactive | inactive | – | – | inactive | – | inactive | Non-toxic | – | – | – | – | – | Activity (Mus musculus [23]): Toxic; Activity (Mus musculus [17]): Active
5 | CC(CO)NCc1ccc2oc3ccc(Cl)cc3c(=O)c2c1 (racemic) | inactive | Non-toxic | Non-toxic | Non-toxic | inactive | inactive | inactive | inactive | inactive | Active | – | inactive | inactive | inactive | Non-toxic | Non-toxic | Non-toxic | Non-toxic | Non-toxic | Non-toxic | Activity (Rattus norvegicus [22]): inactive; Activity (Rattus norvegicus [28]): inactive; Activity (Mus musculus [4]): Non-toxic; Activity (Mus musculus [23]): Non-toxic; Activity (Mus musculus [27]): inactive; Activity (Mus musculus [17]): inactive
6 | COc1ccc2c(=O)c3cccc(CNC(C)CO)c3oc2c1.Cl (racemic) | inactive | Toxic | Non-toxic | Toxic | – | – | inactive | inactive | inactive | – | inactive | inactive | – | inactive | Non-toxic | Non-toxic | Non-toxic | Non-toxic | Non-toxic | Non-toxic | Activity (Rattus norvegicus [22]): inactive; Activity (Rattus norvegicus [2]): inactive
7 | COc1ccc2c(=O)c3cccc(CN[C@@H](C)CO)c3oc2c1 | inactive | Non-toxic | Non-toxic | – | inactive | inactive | inactive | inactive | inactive | Active | inactive | inactive | inactive | inactive | Non-toxic | Non-toxic | Non-toxic | Non-toxic | Non-toxic | Non-toxic | Activity (Rattus norvegicus [1]): inactive; Activity (Rattus norvegicus [22]): inactive; Activity (Rattus norvegicus [28]): inactive; Activity (Mus musculus [4]): Non-toxic; Activity (Mus musculus [27]): inactive
8 | C[C@H](CO)NCc1ccc2oc3ccc(Cl)cc3c(=O)c2c1 | – | Non-toxic | Non-toxic | – | inactive | inactive | inactive | inactive | inactive | Active | inactive | inactive | Active | inactive | Non-toxic | Non-toxic | Non-toxic | Non-toxic | Non-toxic | Non-toxic | Activity (Rattus norvegicus [22]): inactive; Activity (Rattus norvegicus [28]): inactive; Activity (Mus musculus [4]): Non-toxic; Activity (Mus musculus [23]): Non-toxic; Activity (Mus musculus [27]): inactive
9 | CC[C@H](CO)NCc1cccc2c(=O)c3ccc(OC)cc3oc12 | – | Non-toxic | Non-toxic | Toxic | inactive | inactive | inactive | inactive | inactive | Active | inactive | inactive | Active | inactive | Non-toxic | Non-toxic | Non-toxic | Non-toxic | Non-toxic | Non-toxic | Activity (Rattus norvegicus [28]): inactive; Activity (Mus musculus [4]): Non-toxic; Activity (Mus musculus [23]): Non-toxic; Activity (Mus musculus [27]): inactive
